≈ marks a conversion by molar mass, not a printed value. Calls of active or inactive are those of the source. The calls are words filed in the database; no cut-off is given here.
How the values were obtained:
[1] = tested on: Enterobacteriaceae; experiment: Antibacterial activity against NDM1 producing carbapenem-resistant Enterobacteriaceae clinical isolate 7 assessed as reduction in bacterial growth incubated for 16 to 20 hrs by CLSI-based broth microdilution method; assay type: functional; conditions: time 16-20 hrs
In short: (§1)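 Clinical isolates tested by broth microdilution in cation-adjusted Mueller-Hinton broth. Cultures grown 4-6 h (~10^8 CFU/mL) were diluted to ~10^6 CFU/mL and mixed 1:1 with compound serial dilutions made from 256 down to 0.5 µg/mL (pre-mixing). Plates held at 37 °C for 16-20 h, then read for growth. Each concentration run in duplicate, whole experiment at least twice.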

[2] = tested on: Cell membrane; experiment: Induction of inner membrane permeabilization in Staphylococcus aureus ATCC 29213 at 20 ug/ml measured for 12 mins by propidium iodide staining based fluorescence microscopic analysis; conditions: dose 20.0 µg/ml
In short: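 Mid-log bacteria were washed and resuspended at ~10^8 CFU/mL and preincubated with propidium iodide (10 µM stock) for 30 min (S. aureus) or 40 min (E. coli). Fluorescence (ex 535/em 617 nm) was read on a plate for an 8 min baseline, then every 2 min for 12 min after compound at 20 µg/mL final. Water served as control.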

[3] = tested on: Enterococcus faecalis; experiment: Antibacterial activity against Enterococcus faecalis ATCC 29212 assessed as reduction in bacterial growth incubated 16 to 20 hrs by CLSI-based broth microdilution method; assay type: functional; conditions: time 16-20 hrs
In short: (§2)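 Broth microdilution following CLSI, in cation-adjusted Mueller-Hinton broth. Inoculum from a 4-6 h culture (~10^8 CFU/mL), diluted to ~10^6 CFU/mL. Water stocks were serially diluted in MHB (256 to 0.5 µg/mL) and mixed 1:1 with the inoculum. Plates ran 16-20 h at 37 °C. MIC was read visually. Each concentration was tested in duplicate, and the experiment was repeated at least twice.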

[4] = tested on: Enterobacteriaceae; experiment: Antibacterial activity against NDM1 producing carbapenem-resistant Enterobacteriaceae clinical isolate 8 assessed as reduction in bacterial growth incubated for 16 to 20 hrs by CLSI-based broth microdilution method; assay type: functional; conditions: time 16-20 hrs; in short: as §1
[5] = tested on: Klebsiella pneumoniae; experiment: Antibacterial activity against carbapenem-resistant Klebsiella pneumoniae clinical isolate 6 assessed as reduction in bacterial growth incubated for 16 to 20 hrs by CLSI-based broth microdilution method; assay type: functional; conditions: time 16-20 hrs; in short: as §1
[6] = tested on: Enterobacteriaceae; experiment: Antibacterial activity against NDM1 producing carbapenem-resistant Enterobacteriaceae clinical isolate 10 assessed as reduction in bacterial growth incubated for 16 to 20 hrs by CLSI-based broth microdilution method; assay type: functional; conditions: time 16-20 hrs; in short: as §1
[7] = tested on: Klebsiella pneumoniae; experiment: Antibacterial activity against carbapenem-resistant Klebsiella pneumoniae clinical isolate 2 assessed as reduction in bacterial growth incubated for 16 to 20 hrs by CLSI-based broth microdilution method; assay type: functional; conditions: time 16-20 hrs; in short: as §1
[8] = tested on: Klebsiella pneumoniae; experiment: Antibacterial activity against carbapenem-resistant Klebsiella pneumoniae clinical isolate 10 assessed as reduction in bacterial growth incubated for 16 to 20 hrs by CLSI-based broth microdilution method; assay type: functional; conditions: time 16-20 hrs; in short: as §1
[9] = tested on: Staphylococcus aureus; experiment: Antibacterial activity against methicillin-resistant Staphylococcus aureus clinical isolate 5 assessed as reduction in bacterial growth incubated for 16 to 20 hrs by CLSI-based broth microdilution method; assay type: functional; conditions: time 16-20 hrs; in short: as §1
[10] = tested on: Enterobacteriaceae; experiment: Antibacterial activity against NDM1 producing carbapenem-resistant Enterobacteriaceae clinical isolate 6 assessed as reduction in bacterial growth incubated for 16 to 20 hrs by CLSI-based broth microdilution method; assay type: functional; conditions: time 16-20 hrs; in short: as §1
[11] = tested on: Cell membrane; experiment: Induction of outer membrane permeabilization in Escherichia coli ATCC 25922 at 20 ug/ml measured for 12 mins by NPN dye based fluorescence assay; conditions: dose 20.0 µg/ml
In short: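 Mid-log E. coli in HEPES/glucose/KCl at ~10^8 CFU/mL was preincubated 40 min with N-phenylnaphthylamine (10 µM stock). Fluorescence (ex 350/em 420 nm) was read for an 8 min baseline, then every 2 min for 12 min after compound at 20 µg/mL final. Water served as control.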

[12] = tested on: Klebsiella pneumoniae; experiment: Antibacterial activity against carbapenem-resistant Klebsiella pneumoniae clinical isolate 4 assessed as reduction in bacterial growth incubated for 16 to 20 hrs by CLSI-based broth microdilution method; assay type: functional; conditions: time 16-20 hrs; in short: as §1
[13] = tested on: Enterobacteriaceae; experiment: Antibacterial activity against NDM1 producing carbapenem-resistant Enterobacteriaceae clinical isolate 1 assessed as reduction in bacterial growth incubated for 16 to 20 hrs by CLSI-based broth microdilution method; assay type: functional; conditions: time 16-20 hrs; in short: as §1
[14] = tested on: Klebsiella pneumoniae; experiment: Antibacterial activity against carbapenem-resistant Klebsiella pneumoniae clinical isolate 5 assessed as reduction in bacterial growth incubated for 16 to 20 hrs by CLSI-based broth microdilution method; assay type: functional; conditions: time 16-20 hrs; in short: as §1
[15] = tested on: Klebsiella pneumoniae; experiment: Antibacterial activity against carbapenem-resistant Klebsiella pneumoniae clinical isolate 9 assessed as reduction in bacterial growth incubated for 16 to 20 hrs by CLSI-based broth microdilution method; assay type: functional; conditions: time 16-20 hrs; in short: as §1
[16] = tested on: Enterobacteriaceae; experiment: Antibacterial activity against NDM1 producing carbapenem-resistant Enterobacteriaceae clinical isolate 2 assessed as reduction in bacterial growth incubated for 16 to 20 hrs by CLSI-based broth microdilution method; assay type: functional; conditions: time 16-20 hrs; in short: as §1
[17] = tested on: Cell membrane; experiment: Induction of cytoplasmic membrane depolarization in Staphylococcus aureus ATCC 29213 at 20 ug/ml measured for 12 mins by DiSC35 dye-based fluorescence assay; assay type: subcellular; conditions: dose 20.0 µg/ml
In short: (§3)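 Mid-log bacteria were washed and resuspended at ~10^8 CFU/mL: S. aureus in PBS, E. coli in 5 mM HEPES/5 mM glucose/100 mM KCl (1:1:1). Cells were loaded with diSC35 (10 µM stock) for 30 min (S. aureus) or 40 min (E. coli, plus EDTA). Fluorescence (ex 622/em 670 nm) was read for an 8 min baseline, then every 2 min for 12 min after compound at 20 µg/mL final. Water served as control.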

[18] = tested on: Staphylococcus aureus; experiment: Antibacterial activity against methicillin-resistant Staphylococcus aureus clinical isolate 4 assessed as reduction in bacterial growth incubated for 16 to 20 hrs by CLSI-based broth microdilution method; assay type: functional; conditions: time 16-20 hrs; in short: as §1
[19] = tested on: Klebsiella pneumoniae; experiment: Antibacterial activity against carbapenem-resistant Klebsiella pneumoniae clinical isolate 7 assessed as reduction in bacterial growth incubated for 16 to 20 hrs by CLSI-based broth microdilution method; assay type: functional; conditions: time 16-20 hrs; in short: as §1
[20] = tested on: Enterobacteriaceae; experiment: Antibacterial activity against NDM1 producing carbapenem-resistant Enterobacteriaceae clinical isolate 4 assessed as reduction in bacterial growth incubated for 16 to 20 hrs by CLSI-based broth microdilution method; assay type: functional; conditions: time 16-20 hrs; in short: as §1
[21] = tested on: Staphylococcus aureus; experiment: Antibacterial activity against methicillin-resistant Staphylococcus aureus clinical isolate 6 assessed as reduction in bacterial growth incubated for 16 to 20 hrs by CLSI-based broth microdilution method; assay type: functional; conditions: time 16-20 hrs; in short: as §1
[22] = tested on: Cell membrane; experiment: Induction of cytoplasmic membrane depolarization in Escherichia coli ATCC 25922 at 20 ug/ml measured for 12 mins by DiSC35 dye-based fluorescence assay; assay type: subcellular; conditions: dose 20.0 µg/ml; in short: as §3
[23] = tested on: Staphylococcus aureus; experiment: Antibacterial activity against methicillin-resistant Staphylococcus aureus clinical isolate 1 assessed as reduction in bacterial growth incubated for 16 to 20 hrs by CLSI-based broth microdilution method; assay type: functional; conditions: time 16-20 hrs; in short: as §1
[24] = tested on: Enterobacteriaceae; experiment: Antibacterial activity against NDM1 producing carbapenem-resistant Enterobacteriaceae clinical isolate 9 assessed as reduction in bacterial growth incubated for 16 to 20 hrs by CLSI-based broth microdilution method; assay type: functional; conditions: time 16-20 hrs; in short: as §1
[25] = tested on: Klebsiella pneumoniae; experiment: Antibacterial activity against carbapenem-resistant Klebsiella pneumoniae clinical isolate 8 assessed as reduction in bacterial growth incubated for 16 to 20 hrs by CLSI-based broth microdilution method; assay type: functional; conditions: time 16-20 hrs; in short: as §1
[26] = tested on: Salmonella enterica; experiment: Antibacterial activity against Salmonella enterica ATCC 8387 assessed as reduction in bacterial growth incubated for 16 to 20 hrs by CLSI-based broth microdilution method; assay type: functional; conditions: time 16-20 hrs; in short: as §2
[27] = tested on: Staphylococcus aureus; experiment: Antibacterial activity against Staphylococcus aureus ATCC 29213 assessed as reduction in bacterial growth incubated for 16 to 20 hrs by CLSI-based broth microdilution method; assay type: functional; conditions: time 16-20 hrs; in short: as §2

Row | SMILES | MIC [1] [µg/mL] | Activity [2] | MIC [3] [µg/mL] | MIC [4] [µg/mL] | MIC [5] [µg/mL] | MIC [6] [µg/mL] | MIC [7] [µg/mL] | MIC [8] [µg/mL] | MIC [9] [µg/mL] | MIC [10] [µg/mL] | Activity [11] | MIC [12] [µg/mL] | MIC [13] [µg/mL] | MIC [14] [µg/mL] | MIC [15] [µg/mL] | MIC [16] [µg/mL] | Activity [17] | MIC [18] [µg/mL] | MIC [19] [µg/mL] | MIC [20] [µg/mL] | also measured
1 | C[C@@H](O)[C@H]1C(=O)N2C(C(=O)O)=C(S[C@@H]3CN[C@H](C(=O)N(C)C)C3)[C@H](C)[C@H]12 [MEROPENEM] | 64 (≈ 167 µM) | inactive | 4 (≈ 10.4 µM) | > 64 | > 64 | > 64 | > 64 | 64 (≈ 167 µM) | 64 (≈ 167 µM) | 2 (≈ 5.22 µM) | inactive | 32 (≈ 83.4 µM) | 32 (≈ 83.4 µM) | 32 (≈ 83.4 µM) | > 64 | 16 (≈ 41.7 µM) | inactive | 32 (≈ 83.4 µM) | > 64 | 64 (≈ 167 µM) | MIC [21]: 32 µg/mL (≈ 83.4 µM); Activity [22]: inactive; MIC [23]: 64 µg/mL (≈ 167 µM); MIC [24]: > 64 µg/mL; MIC [25]: 32 µg/mL (≈ 83.4 µM); MIC [26]: < 0.125 µg/mL; MIC [27]: 0.125 µg/mL (≈ 0.326 µM)
2 | CCCCCCCCCCCN(C[C@H]1CN(c2ccc(N3CCOCC3)c(F)c2)C(=O)O1)C(=O)[C@@H](N)CCCCN.Cl.Cl | 16 | Active | 4 | 16 | 16 | 16 | 16 | 16 | 4 | 16 | inactive | 16 | > 64 | 16 | 16 | > 64 | Active | 4 | 16 | 16 | MIC [21]: 2 µg/mL; Activity [22]: Active; MIC [23]: 4 µg/mL; MIC [24]: 16 µg/mL; MIC [25]: 16 µg/mL; MIC [26]: 16 µg/mL; MIC [27]: 2 µg/mL
